Experimental data taken from ChEMBL document CHEMBL2062515, “Synthesis and evaluation of novel radioligands for positron emission tomography imaging of metabotropic glutamate receptor subtype 1 (mGluR1) in rodent brain” (J Med Chem, 2012).

Experiments:
Lung [1] = experiment: Biodistribution in mouse lung at 4.8 MBq/140 uL, iv after 5 mins by gamma counting; assay type: ADME, organism-based; conditions: in vivo
In short: (§1)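 Mice received the radioligand in saline by tail vein (4.8 MBq/140 μL, 40 pmol). Four mice per time point were killed by cervical dislocation at 1, 5, 15, 30 and 60 min. Tissues were removed quickly and counted in an autogamma counter. Data are decay-corrected % injected dose per gram of wet tissue, mean ± SE, n = 4.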

Heart [2] = experiment: Biodistribution in mouse heart at 4.8 MBq/140 uL, iv after 5 mins by gamma counting; assay type: ADME, organism-based; conditions: in vivo; in short: as §1
Muscle tissue [3] = experiment: Biodistribution in mouse muscle at 4.8 MBq/140 uL, iv after 15 mins by gamma counting; assay type: ADME, organism-based; conditions: in vivo, 0.25 h; in short: as §1
Brain [4] = experiment: Drug uptake in mGluR1 knockout mouse brain at 17 MBq, iv up to 60 mins by PET analysis; assay type: ADME, organism-based; conditions: in vivo, 1 h
Mus musculus [5] = experiment: Biodistribution in mouse small intestine at 4.8 MBq/140 uL, iv after 1 min by gamma counting; assay type: ADME, organism-based; conditions: in vivo
In short: (§2)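 [¹¹C]radioligand in saline (4.8 MBq/140 μL, 40 pmol) injected via tail vein; four mice per time point killed by cervical dislocation at 1, 5, 15, 30, 60 min. Tissues (small intestine including contents) removed, counted in autogamma counter, decay-corrected, expressed as % injected dose per gram wet tissue; mean SE, n = 4.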

[6] = Metabolic stability in Sprague-Dawley rat brain assessed as compound remaining after 90 mins; assay type: ADME, tissue-based; conditions: read-out: Stability
Muscle tissue [7] = experiment: Biodistribution in mouse muscle at 4.8 MBq/140 uL, iv after 1 min by gamma counting; assay type: ADME, organism-based; conditions: in vivo; in short: as §1
Cerebellum = experiment: Drug uptake in Sprague-Dawley rat cerebellum at 16 MBq administered as bolus infusion after 45 mins post injection by PET analysis; assay type: ADME, organism-based; conditions: in vivo, iv, 0.75 h
Heart [8] = experiment: Biodistribution in mouse heart at 4.8 MBq/140 uL, iv after 1 min by gamma counting; assay type: ADME, organism-based; conditions: in vivo; in short: as §1
Liver = experiment: Biodistribution in mouse liver at 4.8 MBq/140 uL, iv after 30 mins by gamma counting; assay type: ADME, organism-based; conditions: in vivo, 0.5 h; in short: as §1
Mus musculus [9] = experiment: Biodistribution in mouse testis at 4.8 MBq/140 uL, iv after 30 mins by gamma counting; assay type: ADME, organism-based; conditions: in vivo, 0.5 h; in short: as §2
Muscle tissue [10] = experiment: Biodistribution in mouse muscle at 4.8 MBq/140 uL, iv after 30 mins by gamma counting; assay type: ADME, organism-based; conditions: in vivo, 0.5 h; in short: as §1
[11] = Ratio of drug uptake in striatum to pons of Sprague-Dawley rat at 16 MBq administered as bolus infusion; conditions: in vivo, iv
Kidney = experiment: Biodistribution in mouse kidney at 4.8 MBq/140 uL, iv after 5 mins by gamma counting; assay type: ADME, organism-based; conditions: in vivo; in short: as §1
Brain [12] = experiment: Biodistribution in mouse brain at 4.8 MBq/140 uL, iv after 5 mins by gamma counting; assay type: ADME, organism-based; conditions: in vivo; in short: as §1
Plasma = experiment: Metabolic stability in Sprague-Dawley rat plasma assessed as compound remaining after 90 mins; assay type: ADME, cell-free; conditions: 1.5 h
Lung [13] = experiment: Biodistribution in mouse lung at 4.8 MBq/140 uL, iv after 1 min by gamma counting; assay type: ADME, organism-based; conditions: in vivo; in short: as §1
Spleen = experiment: Biodistribution in mouse spleen at 4.8 MBq/140 uL, iv after 1 min by gamma counting; assay type: ADME, organism-based; conditions: in vivo; in short: as §2
Mus musculus [14] = experiment: Biodistribution in mouse testis at 4.8 MBq/140 uL, iv after 5 mins by gamma counting; assay type: ADME, organism-based; conditions: in vivo; in short: as §2
Thalamus [15] = experiment: Drug uptake in Sprague-Dawley rat thalamus at 16 MBq administered as bolus infusion after 90 mins by PET analysis; assay type: ADME, organism-based; conditions: in vivo, iv, 1.5 h
Brain [16] = experiment: Biodistribution in mouse brain at 4.8 MBq/140 uL, iv after 1 min by gamma counting; assay type: ADME, organism-based; conditions: in vivo; in short: as §1
Thalamus [17] = experiment: Drug uptake in Sprague-Dawley rat thalamus at 17 MBq administered as bolus infusion by PET analysis in presence of JNJ16259685; assay type: ADME, organism-based; conditions: in vivo, iv
Heart [18] = experiment: Biodistribution in mouse heart at 4.8 MBq/140 uL, iv after 15 mins by gamma counting; assay type: ADME, organism-based; conditions: in vivo, 0.25 h; in short: as §1
Striatum [19] = experiment: Drug uptake in Sprague-Dawley rat striatum at 16 MBq administered as bolus infusion after 90 mins by PET analysis; assay type: ADME, organism-based; conditions: in vivo, iv, 1.5 h
Blood = experiment: Biodistribution in mouse blood at 4.8 MBq/140 uL, iv after 5 mins by gamma counting; assay type: ADME, organism-based; conditions: in vivo; in short: as §1
Lung [20] = experiment: Biodistribution in mouse lung at 4.8 MBq/140 uL, iv after 15 mins by gamma counting; assay type: ADME, organism-based; conditions: in vivo, 0.25 h; in short: as §1
Striatum [21] = experiment: Drug uptake in Sprague-Dawley rat striatum at 17 MBq administered as bolus infusion by PET analysis in presence of JNJ16259685; assay type: ADME, organism-based; conditions: in vivo, iv

Drug uptake (Lung [1]): 2.9 % ID/g | Drug uptake (Heart [2]): 2.09 % ID/g | Drug uptake (Muscle tissue [3]): 0.95 % ID/g | Drug uptake (Brain [4]): Not Active | Drug uptake (Mus musculus [5]): 3.65 % ID/g | remaining at 1.5 h [6]: > 80% | Drug uptake (Muscle tissue [7]): 2.04 % ID/g | Drug uptake (Cerebellum): Active | Drug uptake (Heart [8]): 4.63 % ID/g | Drug uptake (Liver): 4.68 % ID/g | Drug uptake (Mus musculus [9]): 0.38 % ID/g | Drug uptake (Muscle tissue [10]): 0.64 % ID/g | Ratio [11]: 4.32 | Drug uptake (Kidney): 5.64 % ID/g | Drug uptake (Brain [12]): 3.21 % ID/g | Stability (Plasma): Unstable | Drug uptake (Lung [13]): 5.17 % ID/g | Drug uptake (Spleen): 1.97 % ID/g | Drug uptake (Mus musculus [14]): 0.83 % ID/g | Drug uptake (Thalamus [15]): 80% | Drug uptake (Brain [16]): 3.1 % ID/g | Drug uptake (Thalamus [17]): Not Active | Drug uptake (Heart [18]): 1.19 % ID/g | Drug uptake (Striatum [19]): 80% | Drug uptake (Blood): 1.95 % ID/g | Drug uptake (Lung [20]): 1.91 % ID/g | Drug uptake (Striatum [21]): Not Active
Structure (SMILES): CC(C)Nc1cc(-c2csc(N(C)C(=O)c3ccc(O[11CH3])cc3)n2)ncn1
